Results published in the array DNA melting data of Ke et al. (doi:10.1101/2024.01.08.574731).

What was measured:
[1] = melting temperature; fluorescence melt of hairpins on a sequencing array, two-state fit, raised by 9.35 °C to match UV melts; settings: sodium 0.088 M
Procedure, shortened: (§1)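 Hairpins were imaged by Cy3 fluorescence on a sequenced MiSeq flow cell with annealed Cy3 and quencher oligos, in 50 mM Na-HEPES pH 8.0, 25 mM NaCl, in 2.5 °C steps up to 60 °C. Bootstrapped two-state fits of normalised signals gave melting temperature and folding enthalpy. Four replicates were combined by inverse variance, and fitted temperatures were raised by 9.35 °C to match UV melts.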

[2] = folding enthalpy; higher = less favourable; fluorescence melt of hairpins on a sequencing array, two-state fit; settings: sodium 0.088 M
Procedure, shortened: as §1

Sequence | Tm [1] | folding enthalpy [2]
CGTGCTCGGAAACGAACG (((..(((....)))))) | 21.2 °C | -5.98 kcal/mol
CGTGGTCGGAAACGAACG (((..(((....)))))) | 30.5 °C | -16.3 kcal/mol
CGTGTACGGAAACGTACG (((..(((....)))))) | 46 °C | -8.98 kcal/mol
CGTGTCCGGAAACGGACG (((..(((....)))))) | 48.1 °C | -7.66 kcal/mol
CGTGTCGGAAACGATACG (((.(((....))).))) | 53.2 °C | -39.1 kcal/mol
CGTGTGCGGAAACGCACG (((..(((....)))))) | 54.5 °C | -6.54 kcal/mol
CGTTACGGAAACGTCACG (((.(((....))).))) | 44.5 °C | -23.6 kcal/mol
CGTTCGGAAACGAACACG ((((((....)))..))) | 39.1 °C | -11.5 kcal/mol
CGTTCGGAAACGACTACG ((((((....)))..))) | 29 °C | -12.6 kcal/mol
CGTTCGGAAACGATACG ((((((....))).))) | 42.1 °C | -27.1 kcal/mol
CGTTCGGAAACGATTACG ((((((....)))..))) | 35.7 °C | -18.1 kcal/mol
CGTTGACGGAAACGTACG (((..(((....)))))) | 43.2 °C | -18.8 kcal/mol
CTAACTGAAAAGTTAG ((((((....)))))) | 45.9 °C | -23.3 kcal/mol
CTAGAGAAATCTAG (((((....))))) | 26.2 °C | -7.95 kcal/mol
CTCGGGAAACCGAG (((((....))))) | 56.1 °C | -23.9 kcal/mol
CTCTCGAAAGAGAG (((((....))))) | 53.3 °C | -21.5 kcal/mol
CTTAGGAAACTAAG (((((....))))) | 33.4 °C | -11.4 kcal/mol
CTTCAGAAATGAAG (((((....))))) | 36 °C | -11.5 kcal/mol
CTTCGGAAACGAAG (((((....))))) | 50.3 °C | -20.9 kcal/mol
CTTGGGAAACCAAG (((((....))))) | 45.9 °C | -22.4 kcal/mol
GAAAAAACGAAAGTTTTC (((..(((....)))))) | 30.9 °C | -13.4 kcal/mol
GAAAAACGAAAGTTTTC (((.(((....)))))) | 36.9 °C | -15.7 kcal/mol
GAAAACGAAAGTTCTTC ((((((....))).))) | 36.1 °C | -17.8 kcal/mol

Sequence | Tm [1] | folding enthalpy [2]
GAAAACGAAAGTTCTTTC ((((((....)))..))) | 28.9 °C | -15.9 kcal/mol
GAAAAGCGAAAGCTCTTC (((.(((....))).))) | 36.5 °C | -15.4 kcal/mol
GAAAAGGAAACTTTTC ((((((....)))))) | 39.7 °C | -25.2 kcal/mol
GAAAAGGGAAACCTTTTC (((((((....))))))) | 50.6 °C | -38.8 kcal/mol
GAAACACCGAAAGGTTTC (((..(((....)))))) | 31.9 °C | -17.4 kcal/mol
GAAACACGAAAGTGTTC (((.(((....)))))) | 44 °C | -12.7 kcal/mol
GAAACAGGAAACTGTTTC (((((((....))))))) | 55.5 °C | -41.9 kcal/mol
GAAACCGAAAGGTGCTTC ((((((....)))..))) | 43.5 °C | -19.4 kcal/mol
GAAACCGAAAGGTGTTTC ((((((....)))..))) | 35.9 °C | -13.2 kcal/mol
GAAACCGAAAGGTTTTTC ((((((....)))..))) | 48.8 °C | -15.6 kcal/mol
GAAACCGGAAACGGTTCC (.(((((....))))).) | 41.4 °C | -13.4 kcal/mol
GAAAGACGAAAGTCGTTC (((.(((....))).))) | 46 °C | -15.1 kcal/mol
GAAAGCCGAAAGGCATTC (((.(((....))).))) | 45.9 °C | -15.2 kcal/mol
GAAAGCCGAAAGGCCTTC (((.(((....))).))) | 41.4 °C | -14.4 kcal/mol
GAAAGCCGAAAGGCTTC (((.(((....)))))) | 50.2 °C | -9.06 kcal/mol
GAAAGCGAAAGCTATTTC ((((((....)))..))) | 25.2 °C | -11.8 kcal/mol
GAAAGCGAAAGCTGCTTC ((((((....)))..))) | 42.9 °C | -19.4 kcal/mol
GAAAGCGAAAGCTTATTC ((((((....)))..))) | 32.7 °C | -10.9 kcal/mol
GAAAGCGAAAGCTTCTTC ((((((....)))..))) | 53.5 °C | -24.5 kcal/mol
GAAAGCGCGAAAGCGTTC (((..(((....)))))) | 28.3 °C | -7.58 kcal/mol
GAAAGCGGAAACGCCTTC (((.(((....))).))) | 34.1 °C | -18.4 kcal/mol
GAAAGGCGAAAGCCATTC (((.(((....))).))) | 41.4 °C | -16.5 kcal/mol
GAAAGGGGAAACCTTTTC ((((.((....)).)))) | 34.2 °C | -27.1 kcal/mol

Sequence | Tm [1] | folding enthalpy [2]
GAAAGTGGAAACACCTTC (((.(((....))).))) | 28.8 °C | -9.58 kcal/mol
GAAAGTGGAAACACTTCC (.(((((....))))).) | 33.7 °C | -16.6 kcal/mol
GAAATAGCGAAAGCTTTC (((..(((....)))))) | 28.6 °C | -11.8 kcal/mol
GAAATAGGAAACTGTTTC ((((.((....)).)))) | 36.1 °C | -21.3 kcal/mol
GAAATCACGAAAGTGTTC (((..(((....)))))) | 20.8 °C | -9 kcal/mol
GAAATCCGAAAGGACTTC (((.(((....))).))) | 37.6 °C | -29.8 kcal/mol
GAAATGGGAAACTATTTC (((((.(....).))))) | 33.7 °C | -23 kcal/mol
GAAATTGGAAACAATTTC (((((((....))))))) | 51.3 °C | -35.8 kcal/mol
GAACAACCGAAAGGTTTC (((..(((....)))))) | 29.3 °C | -9.63 kcal/mol
GAACAACGAAAGTTCTTC (((.(((....))).))) | 38.7 °C | -29.8 kcal/mol
GAACAACGAAAGTTTTTC (((.(((....))).))) | 31.6 °C | -17.8 kcal/mol
GAACAAGGAAACTCGTTC ((((.((....)).)))) | 27 °C | -16.4 kcal/mol
GAACAAGGAAACTTGTCC (.(((((....))))).) | 31.3 °C | -15.4 kcal/mol
GAACACGAAAGTGACTTC ((((((....)))..))) | 35.4 °C | -20.8 kcal/mol
GAACACGAAAGTGCCTTC ((((((....)))..))) | 32.9 °C | -18.7 kcal/mol
GAACACGAAAGTGGATTC ((((((....)))..))) | 39.8 °C | -18.6 kcal/mol
GAACACGAAAGTGTATTC ((((((....)))..))) | 33.6 °C | -9.83 kcal/mol
GAACACGAAAGTGTTTTC ((((((....)))..))) | 49 °C | -15.1 kcal/mol
GAACACGCGAAAGCGTTC (((..(((....)))))) | 27.9 °C | -8.07 kcal/mol
GAACACGGAAACATGTTC (((((.(....).))))) | 35.1 °C | -28 kcal/mol
GAACACGGAAACGTGCTC ((.((((....)))).)) | 43 °C | -18.6 kcal/mol
GAACAGGAAACTGTTC ((((((....)))))) | 52.9 °C | -38.4 kcal/mol
GAACATCCGAAAGGATTC (((..(((....)))))) | 26.3 °C | -11.7 kcal/mol

Sequence | Tm [1] | folding enthalpy [2]
GAACCACGAAAGTGATTC (((.(((....))).))) | 43.7 °C | -23.9 kcal/mol
GAACCACGAAAGTGCTTC (((.(((....))).))) | 32.3 °C | -17.1 kcal/mol
GAACCCCCGAAAGGGTTC (((..(((....)))))) | 55 °C | -24 kcal/mol
GAACCCGAAAGGGAGTTC ((((((....)))..))) | 40 °C | -13.7 kcal/mol
GAACCCGAAAGGGGATTC ((((((....)))..))) | 42.9 °C | -16.6 kcal/mol
GAACCCGAAAGGGGTTTC ((((((....)))..))) | 46.9 °C | -11.6 kcal/mol
GAACCCGGAAACAGGTTC (((((.(....).))))) | 40 °C | -25.9 kcal/mol
GAACCCGGAAACGGGCTC ((.((((....)))).)) | 47.3 °C | -15.4 kcal/mol
GAACCGCGAAAGCGATTC (((.(((....))).))) | 47.8 °C | -24.8 kcal/mol
GAACCGCGAAAGCGTTC (((.(((....)))))) | 44 °C | -14.2 kcal/mol
GAACCTGGAAACAAGTTC ((((.((....)).)))) | 26.8 °C | -15.9 kcal/mol
GAACGACGAAAGTCCTTC (((.(((....))).))) | 31.3 °C | -14.3 kcal/mol
GAACGAGGAAACTCGCTC ((.((((....)))).)) | 38.9 °C | -20.5 kcal/mol
GAACGCGGAAACGCGCTC ((.((((....)))).)) | 50.3 °C | -15.1 kcal/mol
GAACGGCGAAAGCCATTC (((.(((....))).))) | 44.2 °C | -16.8 kcal/mol
GAACTACGAAAGTACTTC (((.(((....))).))) | 25.9 °C | -9.53 kcal/mol
GAACTAGGAAACCAGTTC (((((.(....).))))) | 33.9 °C | -28.3 kcal/mol
GAACTAGGAAACTAGTTC (((((((....))))))) | 53.8 °C | -40.2 kcal/mol
GAACTCCGAAAGGAATTC (((.(((....))).))) | 37.5 °C | -25.9 kcal/mol
GAACTCCGAAAGGATTC (((.(((....)))))) | 37.1 °C | -17 kcal/mol
GAACTCGAAAGAGTTC ((((((....)))))) | 61.6 °C | -39.3 kcal/mol
GAACTGCGAAAGCAATTC (((.(((....))).))) | 36.7 °C | -21.7 kcal/mol
